Experimental data gathered from unrelated publications.
Lines come from different studies, so protocols differ.
Target: Sodium-dependent noradrenaline transporter (SLC6A2, Homo sapiens, UniProt P23975)

Structure (SMILES) | test | test system | conditions | inhibition
CCN(Cc1ccccc1C(F)(F)F)C(=O)C1CCN(S(=O)(=O)c2ccc3[nH]ncc3c2)CC1 | ligand displacement, radioligand | – | 10 µM | 20%
O=C(Nc1ccc(S(=O)(=O)N2CCC(Cl)CC2)cc1)c1ccc([N+](=O)[O-])o1 | ligand displacement, radioligand | – | 10 µM | 28%
O[C@@H]1[C@H](O)[C@@H]2C[C@@H]2[C@H]1n1cnc2c(NCc3cccc(Cl)c3)ncnc21 | ligand displacement, radioligand | – | 10 µM | 35%
O=C(c1ccc(Cl)cc1)N(Cc1ccccc1)C1CCCCC1 | cell-free assay | – | 10 µM | 14.9%
Clc1ccc(C(c2ccccc2)c2nnnn2CCCCN2CCC(CCc3ccccc3)CC2)cc1 (stereo not drawn) | transporter uptake, inhibitor | HEK293 | 1 µM | 72.4%
COc1ccc(-n2nc(OCCCN3CCCCC3)ccc2=O)cc1 | ligand displacement | – | 1 µM | 18.5%
c1ccc(C2CCN(CCCCn3nnnc3C(c3ccccc3)c3ccccc3)CC2)cc1 | transporter uptake, inhibitor | HEK293 | 1 µM | 66.3%
O[C@@H]1[C@H](O)[C@@H]2C[C@@H]2[C@H]1n1cnc2c(NCCc3ccccc3)nc(C#Cc3ccccc3Cl)nc21 | ligand displacement, radioligand | – | 10 µM | 24%
Clc1ccc(C(c2ccc(Cl)cc2)c2nnnn2CCCN2CCC(CCCc3ccccc3)CC2)cc1 | transporter uptake, inhibitor | HEK293 | 1 µM | 10.8%
Ic1cccc2cnccc12 | ligand displacement, radioligand | – | 10 µM | 44%
CCCNc1nc2ccccc2n1Cc1ccc(Cl)cc1 | ligand displacement | – | 10 µM | 21.9%
Clc1ccc(C(c2ccc(Cl)cc2)c2nnnn2CCCN2CCC(Cc3ccccc3)CC2)cc1 | transporter uptake, inhibitor | HEK293 | 1 µM | 8.36%
